The source of these data is ChEMBL document CHEMBL4020844, “Regio- and Stereospecific Synthesis of Oridonin D-Ring Aziridinated Analogues for the Treatment of Triple-Negative Breast Cancer via Mediated Irreversible Covalent Warheads” (J Med Chem, 2018).

The source made the active and inactive calls. No cut-off for these calls is given here.

Data set [1] in a line: Stability in mouse microsomes. It is filed as ADME, Microsome.
In data set [2] the test system is Plasma. The data set can be described thus: Stability in human plasma up to 5 hrs. It is filed as ADME, cell-free.
Data set [3] is described as follows: Glutathione reactivity in pH 7.4 deuterated phosphate buffer assessed as GSH adduct formation at 10 mg after 5 hrs in presence of 1.5 to 2 equiv of GSH by HRMS analysis.
For data set [4], the system named is Plasma. The data set can be described thus: Stability in mouse plasma up to 5 hrs. It is filed as ADME, cell-free.
A short description of data set [5]: Stability in human microsomes. The class given is ADME, Microsome.
A short description of data set [6]: Glutathione reactivity in pH 7.4 deuterated phosphate buffer assessed as reaction half life at 10 mg up to 24 hrs in presence of 1.5 to 2 equiv of GSH by 1H NMR analysis. The class given is physicochemical. As to conditions: pH 7.4, 24 h.
The nature of data set [7]: Stability in rat microsomes. The class given is ADME, Microsome.
For data set [8], the system named is Plasma. Kind of data set: Stability in rat plasma up to 5 hrs. It is filed as ADME, cell-free.
Data set [9] can be described thus: Glutathione reactivity in pH 7.4 deuterated phosphate buffer assessed as reaction half life at 10 mg up to 10 mins in presence of 1.5 to 2 equiv of GSH by 1H NMR analysis. The class given is physicochemical.
The nature of data set [10]: Drug level in pH 7.4 deuterated phosphate buffer treated with (2R,3'S,3a'R,3a1'R,6a'R,7'S,11'S,11a'S)-7',11'-Dihydroxy-5',5',8',8'-tetramethyldecahydro-2'H-spiro[aziridine-2,15'-[6a,11a]-(epoxymethano)[3,3a1]ethanophenanthro[1,10-de][1,3]dioxin]-14'-one at 10 mg after 5 hrs in presence of 1.5 to 2 equiv of GSH by HRMS analysis.
Data set [11] is described as follows: Drug level in pH 7.4 deuterated phosphate buffer treated with oridonin at 10 mg up to 10 mins in presence of 1.5 to 2 equiv of GSH by HRMS analysis.
The subject of data set [12] is MDA-MB-231. The data set can be described thus: Antiproliferative activity against human MDA-MB-231 cells after 72 hrs by MTT assay. It is filed as functional, cell-based. The essentials: (§1)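 MTT proliferation assay. Cells were seeded at 1 × 10^4 per well and exposed to DMSO or compound at 0.1, 0.33, 1.0, 3.3 and 10 μM for 72 h. MTT reagent was added, and OD at 560 nm was read after 1 h at 37°C. Each concentration was tested in quadruplicate wells.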
Background: Tetrazolium dyes change colour on reduction, which living cells bring about.

A further data set deals with MCF7. The data set can be described thus: Antiproliferative activity against human MCF7 cells after 72 hrs by MTT assay. The class given is functional, cell-based. Summed up: as §1
Data set [13] in a line: Glutathione reactivity in pH 7.4 deuterated phosphate buffer at 10 mg after 20 hrs in presence of 1.5 to 2 equiv of GSH by 1H NMR analysis.
Data set [14] relates to MDA-MB-231. Kind of data set: Antitumor activity against human MDA-MB-231 cells xenografted in nude mouse assessed as tumor growth inhibition at 10 mg/kg, ip daily for 10 days. It is filed as functional, organism-based. Summed up: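 Orthotopic model: female nude mice, 6–8 weeks old. MDA-MB-231 cells (1.0 × 10^6 in PBS) were injected into the no. 3 mammary fat pad, and mice were randomized into 4 groups. Once tumors reached 80–100 mm3, mice received 10 or 15 mg/kg daily by intraperitoneal injection in DMSO vehicle. Tumor volume (0.5 × L × W2) and body weight were measured daily. Mean ± SEM.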
Background: Xenograft models place foreign cells or tissue in a host animal.

Data set [15] in a line: Glutathione reactivity in pH 7.4 deuterated phosphate buffer assessed as GSH adduct formation at 10 mg up to 10 mins in presence of 1.5 to 2 equiv of GSH by HRMS analysis.
Data set [16] can be described thus: Toxicity in ip dosed ddYS mouse implanted with mouse ehrlich carcinoma cells administered once daily for 7 consecutive days measured for 40 days. The note with it: in vivo. It is filed as organism-based.
Data set [17] can be described thus: Drug level in pH 7.4 deuterated phosphate buffer treated with (2R,3'S,3a'R,3a1'R,6a'R,7'S,11'S,11a'S)-1-Acryloyl-7',11'-dihydroxy-5',5',8',8'-tetramethyldecahydro-2'H-spiro[aziridine-2,15'-[6a,11a](epoxymethano)[3,3a1]ethanophenanthro[1,10-de][1,3]-dioxin]-14'-one at 10 mg after 1 hr in presence of 1.5 to 2 equiv of GSH by HRMS analysis.
The nature of data set [18]: Potency index, ratio of oridonin IC50 to compound IC50 for human LX2 cells. It is filed as functional.
The nature of data set [19]: Antiproliferative activity against human LX2 cells by alamar blue assay. The class given is functional, cell-based. As to conditions: LX-2. (In general: Alamar Blue is a resazurin reagent that responds to reducing activity.)

As to `CC1(C)O[C@@H]2[C@H]3CC[C@H]4[C@@]56CO[C@@](O1)([C@@H](O)[C@@H]5C(C)(C)CC[C@@H]6O)[C@@]24C(=O)C31CN1` (some centres undefined), the Stability result (in [1]; in the data set with Plasma [2]; with Plasma [4]; in data set [5]; in data set [7]; in the data set with Plasma [8]) was “Stable” each time. Moreover, the Drug metabolism result in data set [3] was “Metabolite detected”. Also, the t1/2 in [6] fell in the range of 4 to 6 h.
On to `C=C1C(=O)[C@]23[C@H](OC(=O)[C@H](C)N)[C@H]1CC[C@H]2[C@@]12CO[C@@]3(O)[C@@H](O)[C@@H]1C(C)(C)CC[C@@H]2O.O=C(O)C(F)(F)F`, for which, in data set [9] (in vitro, pH 7.4, 10 min), the Drug metabolism entry is listed as “Metabolite_Detected”.
Consider `CC1(C)O[C@@H]2[C@H]3CC[C@H]4[C@@]56CO[C@@](O1)([C@@H](O)[C@@H]5C(C)(C)CC[C@@H]6O)[C@@]24C(=O)C3(N)CSCC(NC(=O)CC[C@H](N)C(=O)O)C(=O)NCC(=O)O` (some centres undefined), for which the Drug metabolism result in data set [10] is on record as “Metabolite detected”.
Take `CC1(C)CC[C@H](O)[C@]23CO[C@@](O)([C@@H](O)[C@H]12)[C@]12C(=O)C(CSCC(NC(=O)CC[C@H](N)C(=O)O)C(=O)NCC(=O)O)[C@H](CC[C@@H]31)[C@H]2O` (some centres undefined): in data set [11], the Drug metabolism entry is “Metabolite detected”.
`C=CCNc1nc2c(s1)CC(C)(C)[C@H]1[C@H](O)[C@]3(O)OC[C@@]21[C@@H]1CC[C@@H]2[C@@H](O)[C@@]13C(=O)C21CN1` (some centres undefined): the result in the data set on MDA-MB-231 [12] and with MCF7 was Active.
Consider `C=CCNc1nc2c(s1)CC(C)(C)[C@H]1[C@H](O)[C@]3(O)OC[C@@]21[C@@H]1CC[C@@H]2[C@@H](O)[C@@]13C(=O)C21CN1C(=O)OCC1c2ccccc2-c2ccccc21` (some centres undefined), for which the result in the data set on MDA-MB-231 [12] and in the data set on MCF7 was Active.
For the compound `O=C(O)C1CN1` (centres undefined), the Drug metabolism result in data set [13] was “Metabolite detected”.
For the compound `CCC(=O)N1CC12C(=O)[C@@]13[C@@H]4OC(C)(C)O[C@@]15OC[C@@]1([C@H]([C@@H]5O)C(C)(C)CC[C@@H]1O)[C@@H]3CC[C@H]42` (some centres undefined), the outcome with MDA-MB-231 [12] and in the data set on MCF7 was inactive.
Take `C=C1C(=O)[C@@]23[C@@H]4OC(C)(C)O[C@@]25OC[C@@]2([C@H]([C@@H]5O)C(C)(C)CC[C@@H]2O)[C@@H]3CC[C@@H]14`: in data set [9] (gsh, pH 7.4, 10 min), the t1/2 is < 1 min.
With `C=C1C(=O)[C@]23[C@H](O)[C@H]1CC[C@H]2[C@@]12CO[C@]3(O)[C@@H](O)[C@@H]1C(C)(C)CC[C@@H]2O` [ORIDONIN], the Stability entry (in data set [1]; in the data set with Plasma [2]; in the data set on Plasma [4]; in [5]; in [7]; in the data set on Plasma [8]) was “Stable” in each case. Also, the IC50 with MDA-MB-231 [12] (MDA-MB-231, 72 h) worked out at 29.4 µM; in the data set with MCF7 (MCF7, 72 h), 6.72 µM. Also, in the data set on MDA-MB-231 [14], the TGI result was “Active”. For the same compound, the Drug metabolism entry in data set [15] is given as “Metabolite detected”. In addition, in data set [16], the LD50 at 960 h turned out to be 37.5 mg/kg. In addition, the half-life in data set [9] (deuterated phosphate buffer with glutathione (GSH), pH 7.4) was < 1 min.
As to `CC1(C)O[C@@H]2[C@H]3CC[C@H]4[C@@]56CO[C@@](O1)([C@@H](O)[C@@H]5C(C)(C)CC[C@@H]6O)[C@@]24C(=O)C31CN1C(=O)CCSC[C@H](NC(=O)CC[C@H](N)C(=O)O)C(=O)NCC(=O)O` (some centres undefined), the Drug metabolism entry in data set [17] is recorded as “Metabolite detected”.
With `C=C1C(=O)[C@]23[C@H](O)[C@H]1CC[C@H]2[C@]12C=CCC(C)(C)[C@H]1[C@H](O)[C@]3(O)OC2`, the “Ratio IC50” value in data set [18] is given as 10. In data set [19], this compound displayed a half-inhibitory concentration (IC50) of 0.49 µM.

What is called IC50 is the concentration that gives 50% inhibition. A lower IC50 goes with higher potency. One may read the LD50 as the dose expected to kill half of the subjects tested. A low value points to a more toxic substance. The term half-life denotes the time in which the quantity being followed falls by half.
